# In the library only some 1.9% were active in any assay of this set; here they are far more common.
# HDAC3 inhib: inhibitors of human histone deacetylase 3 | O15379 | recombinant HDAC3, fluorogenic peptide/trypsin coupled, fluorescence | inhibition, % at 8.3 µM | 320,000 tested, 0.15% active | AID 2718; in the data active means inhibition above about 26%, passing the limit was not always enough; inconclusive means no clear call, values can overlap the other calls
# Target sequence (O15379 whole entry, looked up): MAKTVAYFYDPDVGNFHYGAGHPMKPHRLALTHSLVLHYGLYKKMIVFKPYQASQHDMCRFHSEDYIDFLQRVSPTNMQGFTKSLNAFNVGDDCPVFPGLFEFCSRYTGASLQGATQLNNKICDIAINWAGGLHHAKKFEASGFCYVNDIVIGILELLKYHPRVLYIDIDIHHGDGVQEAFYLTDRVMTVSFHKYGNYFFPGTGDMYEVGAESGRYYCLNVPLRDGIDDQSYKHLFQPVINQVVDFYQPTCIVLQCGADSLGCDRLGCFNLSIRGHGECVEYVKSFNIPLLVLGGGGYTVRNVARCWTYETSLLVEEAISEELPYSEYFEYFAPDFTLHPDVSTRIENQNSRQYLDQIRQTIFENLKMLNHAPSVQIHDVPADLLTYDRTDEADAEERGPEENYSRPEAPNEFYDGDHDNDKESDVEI
# LANA-H2A inh: blocks KSHV LANA binding to histone H2A/H2B. Q9QR71. cell-free LANA-H2A/H2B peptide, fluorescence polarization. inhibition, % (no concentration beside the values). 320,000 tested, 0.6% active; in the data active means inhibition mostly above about 10%, no sharp cut-off; inactive means mostly below about 6.7%
# CaV13 ICDI inh: Disruptors of the CACNA1D IQ motif to Ca2+-dependent inactivation inhibitor domain association, primary screening, Förster resonance energy transfer in intact living … | HEK cells, CFP/YFP FRET ICDI-IQ, plate reader, 10 min; percent FRET-ratio fall versus neutral wells | inhibition, % at 12.3 µM | 340,000 tested, 0.098% active;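 active means mean replicate inhibition of at least 30% and at least 1% of replicates passing that level; inconclusive means only one of the two criteria is met; inactive means neither criterion is met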
# Runt-CBFb FRET: inhibitors of human RUNX1 Runt domain binding to CBFb; Cerulean-Runt/Venus-CBFb FRET ratio 530/480, 1 h; inhibition, % at 20 µM; 220,000 tested, 0.46% active; AID 1496;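 active means inhibition over about 50% at 20 µM in the single-dose screen, limit read from the data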
#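 Schedule: protein complex preformed 1 h, compound exposure 1 h, room temperature, dark; test system: Cerulean-labeled Runt domain protein; amount: 100 nM per protein; buffer or medium: Tris 50 mM pH 7.5, KCl, K2SO4, 0.01% BSA; read-out: loss of energy transfer signal; detection: FRET fluorescence; controls: 5 µM unlabeled CBFb as full-inhibition high control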
# RanGTP-Impb inh: disruptors of Ran-importin-beta complex formation – biochemical, FRET, CFP-Ran, YFP-importin-beta, homogeneous, primary screen; cell-free CFP-Ran/YFP-importin-beta FRET ratio; inhibition, % (test concentration not listed); 300,000 tested, 1.1% active; AID 2216;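 active means more than half of the replicate wells show a fall in the fluorescence ratio signal beyond about 16%, limit read from the data, passing the limit was not always enough; inconclusive means exactly half of the replicate wells pass the set limit; inactive means fewer than half of replicates pass the limit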
# Runt-SMMHC FRET: Runt domain-CBFb-SMMHC interaction inhibition | Q01196+Q13951 | Cerulean-Runt/Venus-CBFb-SMMHC FRET ratio 530/480, 1 h | inhibition, % at 20 µM | 220,000 tested, 0.74% active;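 active means mean inhibition across duplicate retests at 20 µM reaching about 50%, limit read from the data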;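 further: inhibitors lower the FRET ratio by blocking Runt binding to CBFb-SMMHC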
# Numbers stand for hits; - = inactive; ? = inconclusive; . = no result shown; + = active, no number.
SMILES,HDAC3 inhib,LANA-H2A inh,CaV13 ICDI inh,Runt-CBFb FRET,RanGTP-Impb inh,Runt-SMMHC FRET
Cc1noc(C)c1NC(=O)N(C)C[C@H]1Oc2ccc(NS(=O)(=O)c3ccc(F)cc3)cc2C(=O)N([C@H](C)CO)C[C@@H]1C,-,-,-,.,.,.
O=C(CCN1C(=O)/C(=C/c2cccs2)SC1=S)N1CCCCC1,-,24,-,.,-,.
O=C(Oc1ccc(N(Cc2cccs2)C2=NS(=O)(=O)c3ccccc32)cc1)c1ccco1,58,-,-,-,-,-
Cc1ccc(C)c(OCCC(=O)NCCc2ccc(S(N)(=O)=O)cc2)c1,-,29.3,-,.,-,.
CC(NC(=O)c1c(Cl)cnn1C)C1CCCO1 (stereo not given),-,-,-,-,-,-
O=C(NNC(=S)NC(=O)c1ccccc1[N+](=O)[O-])c1ccccc1[N+](=O)[O-],-,-,-,-,-,-
Cc1cc(C)nc(SC2CC(=O)N(c3ccc(C)c(C)c3)C2=O)n1 (stereo not given),-,16,-,.,-,.
Cc1cccn2c(=O)c(/C=C(\C#N)C(=O)NCc3ccco3)c(N3CCCC(C)C3)nc12 (stereo not given),-,-,-,97.6,-,.
CCOC(=O)C1CCN(C(=O)c2cc3c(=O)n4ccccc4nc3n2C)CC1,-,-,-,-,?,51
CCCCC(CC)Cn1c2nc3ccccc3nc2c2c(=N)oc(C)nc21 (stereo not given),.,.,.,-,-,-
CN1CCN(c2cc(-c3ccccc3)nc3cc(-c4ccc(F)cc4)nn23)CC1,-,-,-,-,-,-
Cc1sc(N)nc1-c1ccc2c(c1)OCCO2,-,-,-,.,-,.
CCn1c(C)c(C(C)=O)c(N2CCN(c3ccccc3)CC2)nc1=S,-,-,.,-,19,-
CCCCN(C(=O)CSCc1c(C)noc1C)c1c(N)n(CCC)c(=O)[nH]c1=O,-,-,-,.,-,.
O=C(Nc1ccc(-c2nc3ccccc3o2)cc1)c1ccc2c(c1)OCO2,-,-,-,-,-,-
N#CC(C#N)=C/C(C#N)=C(/N)N1CCN(c2ccc(Cl)cc2)CC1,-,17.6,-,.,-,-
CC(C)Sc1nc(N)c2c3c(sc2n1)CN(C)CC3,-,-,.,-,20.5,-
COc1ccc(C(=O)n2nnc3ccccc32)cc1OC,70,-,-,-,.,-
Cc1cc(-n2c(=O)c(C#N)cc3c(=O)n4ccccc4nc32)no1,-,-,33,-,161,65
CC(C)Sc1nc2ccccc2c(=O)[nH]1,-,-,-,-,-,-
CCn1cc(C(=O)NCCCOC)c(=O)c2cc(S(=O)(=O)N3CCCC3)ccc21,-,14,-,.,-,.
CC(=O)Nc1ccc(-c2cn3ccsc3n2)cc1,-,15,-,-,-,-
O=C(COC(=O)c1ccccc1Br)NCC1CCCO1 (stereo not given),-,-,-,.,.,.
CCOC(=O)C1C2C=CC(CC2)N1c1ccccc1 (stereo not given),-,-,-,.,-,.
CCN(CC)c1ccc2cc(C(=O)NNC(=O)c3ccc(S(=O)(=O)N4CCCCC4)cc3)c(=O)oc2c1,-,-,-,66,119,63
SMILES,HDAC3 inhib,LANA-H2A inh,CaV13 ICDI inh,Runt-CBFb FRET,RanGTP-Impb inh,Runt-SMMHC FRET
CC(C)N1CCc2c(sc(NC(=S)NC(=O)c3ccccc3)c2C#N)C1,-,-,-,-,162,60
Cc1ccc(N(CC(O)Cn2nc(C)cc2C)S(=O)(=O)c2ccc3ccccc3c2)cc1 (stereo not given),-,-,-,-,-,-
CC(C)CC1NC(=O)N(CC(=O)N2CCN(S(=O)(=O)c3ccccc3)CC2)C1=O (stereo not given),-,-,-,-,-,-
CCCC(C)c1nnc(NC(=O)CCS(=O)(=O)Cc2ccccc2)s1 (stereo not given),-,-,-,.,-,.
CCOc1ccc(N(CC(=O)Nc2cccnc2)S(=O)(=O)c2ccc(C)cc2)cc1,-,-,-,.,-,.
COC(=O)c1cc2n(n1)CCN(Cc1cccc(OC)c1)C2=O,-,20,-,-,-,-
Cc1cccc(CN2CCc3c(OCC(=O)NCc4ccco4)cccc3C2=O)c1,-,-,-,-,-,-
CC1=Nc2ccccc2N=C(NC(=O)c2ccccc2)C1c1ccccc1 (stereo not given),34.2,-,-,-,-,-
CCCn1c(=NC(=O)c2ccco2)c(C(=O)OCC)cc2c(=O)n3ccccc3nc21,-,-,.,-,116.4,56.2
COc1ccc2nc(N3CCC(O)CC3)c(C#N)cc2c1,-,-,-,-,51,75
N=c1c(C(=O)NCCc2ccccc2)cc2c(=O)n3ccccc3nc2n1CCCN1CCOCC1,-,-,-,.,175,.
COc1ccc(CNC(=O)C2CCC(=O)N(C3CCCCCC3)C2)c(OC)c1 (stereo not given),.,.,-,.,.,.
Cn1c(N)c(C(c2ccccc2)c2c(N)n(C)c(=O)n(C)c2=O)c(=O)n(C)c1=O,-,29,-,-,-,-
CCC(C(=O)NC1CC1)n1nc(C)c2c(C)n(-c3ccccc3)nc2c1=O (stereo not given),-,19,-,.,-,.
COc1ccc2[nH]c3c(=O)n(CCCCC(=O)NCCN4CCCC4)c(=S)[nH]c3c2c1,29.8,-,-,-,-,-
O=C(O)c1[nH]c2ccccc2c1C(c1ccccc1)c1c(C(=O)O)[nH]c2ccccc12,-,-,-,.,-,.
C=CCN1C(=S)CC(c2ccccc2)=Nc2ccccc21,-,-,63,.,-,.
Cc1cc(C)cc(NC(=S)N2CCN(c3ccccn3)CC2)c1,-,-,-,.,-,.
CCN(C(=O)Cn1cnc2cc([N+](=O)[O-])ccc2c1=O)C1CCS(=O)(=O)C1 (stereo not given),-,-,-,-,14,-
COC(=O)CC(=O)CSc1nc2c(cc1C#N)CCC2,-,-,-,-,-,-
CC(C)Cn1c(N)c(C(=O)NCCN2CCOCC2)c2nc3ccccc3nc21,-,-,-,-,94,95
Cc1ccc2cc(C#N)c(NCCCNC(=O)C3CCCO3)nc2c1 (stereo not given),-,-,-,-,-,-
COCCN(CCOC)c1cc(C)c(C#N)c2nc3ccccc3n12,-,-,-,53,57,63
N=c1c(C(=O)NCc2ccc(F)cc2)cc2c(=O)n3ccccc3nc2n1CCCN1CCOCC1,-,-,.,-,.,65
COc1ccc2c(c1OC)C(=O)N1N=C(c3ccc(Br)cc3)CC21 (stereo not given),-,-,.,-,-,-
CCOC(=O)C1=C(N)Oc2cc(O)ccc2C1c1ccc(Br)cc1 (stereo not given),-,-,-,.,-,.
CC1CN(C(=O)c2cc3c(=O)n4ccccc4nc3n2C)CC(C)O1 (stereo not given),-,-,-,.,-,.

# Compound activity (PubChem)
